{"data": "Measured values of several laboratories", "target": "Serine/threonine-protein kinase Nek7 (NEK7, Homo sapiens, UniProt Q8TDX7)", "note": "Each line is one published result; the experiments were not run side by side."}
{"Compound": "COc1cccc(CNC(=O)c2nc3scc(COCc4ccc(C(=O)O)cc4)c3c(=O)[nH]2)c1", "assay": "cell-free assay, competition with immobilised ligand", "conditions": "1 µM", "remaining binding [%]": 100}
{"Compound": "COc1ccnn2ncc(-c3ccnc(N(C)C)n3)c12", "assay": "binding", "conditions": "1 µM", "remaining binding [%]": 100}
{"Compound": "CCN1CCN(Cc2ccc(C(=O)Nc3ccc(C)c(Oc4ccc5c(c4)CC(=O)N5)c3)cc2C(F)(F)F)CC1", "assay": "binding, competition with immobilised ligand", "conditions": "1 µM", "remaining binding [%]": 100}
{"Compound": "Cc1cnc(Nc2ccc(C(=O)N3CCC(N4CCCC4)CC3)cc2)nc1-c1cc2ccccc2s1", "assay": "binding, competition with immobilised ligand", "conditions": "1 µM", "remaining binding [%]": 0.7}
{"Compound": "C=CC(=O)N1CCC(C(=O)NCC(=O)N2CCN(c3nc(-c4cnc(N)nc4C(F)F)nc(N4CCOCC4)n3)CC2)CC1", "assay": "binding, competition with immobilised ligand", "conditions": "1 µM", "remaining binding [%]": 100}
{"Compound": "N[C@H]1CCN(c2nccc(-c3cnn4ncccc34)n2)C1", "assay": "binding", "conditions": "1 µM", "remaining binding [%]": 100}
{"Compound": "O=C(Nc1cnc(Oc2ccc(F)cc2)nc1)N1CCc2ncccc2[C@@H]1c1ccc(F)cc1", "assay": "cell-free assay, competition with immobilised ligand", "conditions": "1 µM", "remaining binding [%]": 84}
{"Compound": "CN(C)c1nccc(-c2cnc3ncccn23)n1", "assay": "binding", "conditions": "1 µM", "remaining binding [%]": 90}
{"Compound": "Cc1nc(C2CCN(C(=O)c3ccc(OC(F)(F)F)cc3N)CC2)c2ncc(N3CCN(C)CC3)cc2n1", "assay": "cell-free assay, competition with immobilised ligand", "conditions": "1 µM", "remaining binding [%]": 100}
{"Compound": "FC(F)(F)Oc1cccc(-c2cnc3ccc(-c4ccncc4)nn23)c1", "assay": "cell-free assay, competition with immobilised ligand", "conditions": "5 µM", "remaining binding [%]": 91}
{"Compound": "Cc1cnn2ncc(-c3ccnc(N(C)C)n3)c2c1", "assay": "binding", "conditions": "1 µM", "remaining binding [%]": 100}
{"Compound": "COc1cnc(Nc2cccc(S(N)(=O)=O)c2)nc1N1CCN(c2ccccc2)CC1", "assay": "binding, competition with immobilised ligand", "conditions": "1 µM", "remaining binding [%]": 74}
{"Compound": "CS(=O)(=O)N1CCCC(NC(=O)[C@H](CCC2CCCCC2)NC(=O)c2ccc(CNc3ncnc4c3nnn4-c3ccccc3)cc2)C1 (stereo partly drawn)", "assay": "cell-free assay, competition with immobilised ligand", "conditions": "0.1 µM", "remaining binding [%]": 88}
{"Compound": "C[C@@H]1CCN(c2nccc(-c3cnn4ncccc34)n2)C1", "assay": "binding", "conditions": "1 µM", "remaining binding [%]": 89}
{"Compound": "O=C(c1ccc(Nc2ncc(Cl)c(-c3ccc(Cl)s3)n2)cc1)N1CCC(N2CCCC2)CC1", "assay": "binding, competition with immobilised ligand", "conditions": "1 µM", "remaining binding [%]": 1.4}
{"Compound": "O=C(NCCCC1CCCCC1)c1ccc(CNC(=O)c2cnn(-c3ccccc3)c2C(F)(F)F)cc1", "assay": "cell-free assay, competition with immobilised ligand", "conditions": "0.1 µM", "remaining binding [%]": 97}
{"Compound": "O=C(Nc1c[nH]nc1C(=O)NC1CCNCC1)c1cc(F)cc(F)c1", "assay": "binding, competition with immobilised ligand", "conditions": "1 µM", "remaining binding [%]": 100}
{"Compound": "COc1cc(Nc2nccc(-c3cnn4nc(OC)ccc34)n2)cc(C(F)(F)F)c1", "assay": "binding, competition with immobilised ligand", "conditions": "1 µM", "remaining binding [%]": 40}
{"Compound": "CC(=O)N1CCC(c2ccc(C(=O)NC3=NCCN3)cc2C(F)(F)F)CC1", "assay": "cell-free assay, competition with immobilised ligand", "conditions": "1 µM", "remaining binding [%]": 100}
{"Compound": "c1cnn2ncc(-c3ccnc(N4CCC45COC5)n3)c2c1", "assay": "binding", "conditions": "1 µM", "remaining binding [%]": 86}
{"Compound": "O=C(NCCCN1CCOCC1)c1ccc(Nc2nccc(-c3cc4ccccc4s3)n2)cc1", "assay": "binding, competition with immobilised ligand", "conditions": "1 µM", "remaining binding [%]": 52}
{"Compound": "CC(=O)C1=C(C)N(c2cccc(C(F)(F)F)c2)C(=O)N[C@@H]1c1ccc(C#N)nc1", "assay": "cell-free assay, competition with immobilised ligand", "conditions": "1 µM", "remaining binding [%]": 100}
{"Compound": "CN(C)c1nccc(-c2cnn3ncccc23)n1", "assay": "binding", "conditions": "1 µM", "remaining binding [%]": 92}
{"Compound": "COc1ncc2cc3ccccc3nc2c1C#N", "assay": "cell-free assay, competition with immobilised ligand", "conditions": "5 µM", "remaining binding [%]": 100}
